Assay results from different studies.
Compare with care: the assays were run in different laboratories.
Target: Calcium/calmodulin-dependent protein kinase kinase 1 (CAMKK1, Homo sapiens, UniProt Q8N5S9)

| test | conditions | quantity | value | Structure (SMILES) |
| --- | --- | --- | --- | --- |
| cell-free assay | 0.5 µM | remaining signal | 90.2% | O=C1NC(=O)c2cc(Nc3ccc(F)cc3)c(Nc3ccc(F)cc3)cc21 |
| cell-free assay, competition with immobilised ligand | 1 µM | remaining binding | 100% | NS(=O)(=O)c1cc(NC(=O)Cc2ccccc2)ccc1Oc1cccc(Cl)c1 |
| cell-free assay | 0.5 µM | remaining signal | 84.8% | COc1cc(Nc2c(C#N)cnc3cc(OCCCN4CCN(C)CC4)c(OC)cc23)c(Cl)cc1Cl |
| cell-free assay, competition with immobilised ligand | 0.1 µM | remaining binding | 100% | COCCOc1nc(-c2ccc(Cl)nc2)nc2c1CN(C(=O)c1ncn3ccccc13)CC2 |
| enzyme activity, inhibitor, radiometric | 1 µM | remaining activity | 88% | CC(C)(C)c1nc2c(s1)c1nc(N)ncc1c1ccc(NS(=O)(=O)c3c(F)cccc3F)c(F)c12 |
| cell-free assay | 0.5 µM | remaining signal | 86.7% | N#CCCc1ccc2c(c1)-c1[nH]c3ccc([N+](=O)[O-])cc3c1CC(=O)N2 |
| thermal stability, DSF | 10 µM | ΔTm | 1.2 °C | Cn1c2c(c3ccc(Cl)c(Cl)c31)C(C#N)C1(CCOCC1)NC2=O (stereo not drawn) |
| enzyme activity, inhibitor | 1 µM | inhibition | 3% | CN1CC(Oc2cnc(C#N)cc2-c2ccn3nc(NC(=O)C4CC4)cc3c2)C1 |
| enzyme activity, inhibitor | 1 µM | remaining activity | 100% | COc1cc(Cl)c(C(=O)N[C@@H](CN[C@H]2CC[C@@H](N)CC2)Cc2ccc(C#N)cc2)cc1-c1ccc(CN[C@H](C)c2ccc(C)cc2)o1 |
| cell-free assay, competition with immobilised ligand | 1 µM | remaining binding | 100% | CCCCN(CCCC)C(=O)CN1C[C@H](c2cc(OC)c3c(c2)OCO3)[C@@H](C(=O)O)[C@@H]1CC(C)(C)CCC |
| thermal stability, DSF | 10 µM | ΔTm | -0.1 °C | CCN1CCC2(CC1)NC(=O)c1c(c3ccc(Cl)c(Cl)c3n1C)C2C#N (racemic) |
| target engagement in cells, inhibitor, chemoproteomics | 20 mM | inhibition | -24.9% | COc1cccc2c(NCc3ccccc3)nc(-n3c(N)nc4ccccc43)nc12 |
| cell-free assay, competition with immobilised ligand | 1 µM | remaining binding | 86% | CCCOc1ccc([C@H]2[C@H](C(=O)O)[C@@H](c3ccc4c(c3)OCO4)CN2CC(=O)Nc2c(CC)cccc2CC)cc1 |
| target engagement in cells, inhibitor, chemoproteomics | 20 mM | inhibition | -7.1% | c1ccc(CNc2nc(N3CCOc4ccccc43)nc3c2CCCC3)cc1 |
| cell-free assay, competition with immobilised ligand | 1 µM | remaining binding | 90% | CN(c1ccnc(CNc2nc(Nc3ccc4c(c3)CC(=O)N4)ncc2C(F)(F)F)n1)S(C)(=O)=O |
| thermal stability, DSF | 10 µM | ΔTm | 0.7 °C | Cn1c2c(Cl)c(Cl)ccc2c2cc(N)[nH]c(=O)c21 |
| cell-free assay, competition with immobilised ligand | 1 µM | remaining binding | 100% | Cc1nccc(COC(=O)N2C[C@@H]3[C@@H](CNC(=O)c4ccc5[nH]nnc5c4)[C@@H]3C2)n1 |
| enzyme activity, inhibitor | 5 µM | remaining activity | 130% | O=C(Nc1cnn(-c2csc(C(=O)NC3COC3)c2)c1)Nc1ccccc1Cl |
